Data on 16 molecules can be found in PubChem BioAssay.

The nature of test [1]: reducers of endogenous Her2 protein level, primary screen, SKBR3 breast tumor cells, AlphaScreen, ATP viability (AID 461).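 On Her2 level: lower value means less Her2 protein in the cells.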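 On viability: percent of carrier control wells set as 100% viability.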 To be noted: 18-24 h, measured here: SKBR3 viability, ATP luminescence, at 10 µM.
Test [2] deals with Receptor tyrosine-protein kinase erbB-2 (Homo sapiens) (UniProt P04626). The test is described as above. The conditions noted are these: 18-24 h, at 10 µM, stronger effect = lower value.
The nature of test [3]: SK-BR-3 cell growth inhibitors, pilot screen, 24 h, human (AID 572;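 active means viability at or below 10% of carrier control in both of two separate runs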;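 further: compound exposure lasted between 18 and 24 h rather than exactly 24 h; 100% = carrier-treated control wells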). To be noted: SK-BR-3 viability, CellTiter-Glo luminescence, at 10 µM, stronger effect = lower value.
Test [4] can be described thus: HUVEC growth inhibition – cell-based, human, primary screen (AID 575;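 active means viability at or below 30% in both replicate assays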;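 further: 100% = median of untreated cell wells with 0.1% DMSO on each plate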). The conditions noted are these: HUVEC proliferation, CellTiter-Glo luminescence, 72 h; at 10 µM; stronger effect = lower value. The method, boiled down: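 System: primary human umbilical vein endothelial cells; Quantity: 1250 endothelial cells in each well; Buffer or medium: supplemented EBM, 2% fetal bovine serum; Doses: one dose, 10 µM final, 0.1% DMSO; Incubation: 72 h compound incubation; Technique: ATP-based CellTiter-Glo luminescent read; Evaluation: percent of median DMSO-control luminescence; Controls: vehicle and MePR control wells.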

Test [5] is described as follows: growth inhibitors of H69AR lung tumor, primary screen, human, duplicate replicates (AID 580;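 active means viability at or under a set limit in both replicates, limit being median viability minus 3 SD, cut at about 48% in these data, passing the limit was not always enough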;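 further: 100% = mean luminescence of untreated wells and 0% = no signal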). To be noted: H69AR lung tumor cells viability, ATP luminescence, 72 h; at 10 µM; stronger effect = lower value.
Test [6] in a line: reversal of MRP1-mediated doxorubicin resistance, pilot screen, H69AR cells, doxorubicin co-treatment (AID 601;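 active means viability loss from added drug above about 55%, and viability with drug at most 40%, in both replicates, limit read from the data, passing the limit was not always enough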). The conditions noted are these: CellTiter-Glo, 72 h, at 10 µM; for differential viability (reversal): stronger effect = higher value.
Test [7] in a line: 384-well plate pilot, post-Golgi transport modulator project, inhibition of yeast transport mutant growth (AID 636; in the data active means inhibition above about 31%). The conditions noted are these: absorbance 615 nm, about 18 h, stronger effect = higher value.
The nature of test [8]: growth suppression of yeast trafficking mutant, preliminary HTS, modulators of trafficking downstream of Golgi apparatus project, 1536-format plate, OD 615 nm (AID 637; in the data active means inhibition above about 30%). To be noted: yeast transport mutant growth, absorbance 615 nm, 18 h; stronger effect = higher value.
The mark [9] stands for this setting: H69AR cells + 2 uM doxorubicin, measured here: viability with 2 uM doxorubicin, stronger effect = lower value.
[10] abbreviates: H69AR cells, compound alone cytotoxicity.

Molecules are shown by their SMILES. Active and inactive are the calls of the source.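 How the source made its calls, unless noted: active means Her2 level under about 52% in both replicate screens, with viability over 70% of control (limit read from the data); inconclusive means Her2 under the limit in one screen only, or viability under 70%; inactive means Her2 level above the set limit.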

Chain of Receptor tyrosine-protein kinase erbB-2 (Homo sapiens) (P04626 whole entry, looked up): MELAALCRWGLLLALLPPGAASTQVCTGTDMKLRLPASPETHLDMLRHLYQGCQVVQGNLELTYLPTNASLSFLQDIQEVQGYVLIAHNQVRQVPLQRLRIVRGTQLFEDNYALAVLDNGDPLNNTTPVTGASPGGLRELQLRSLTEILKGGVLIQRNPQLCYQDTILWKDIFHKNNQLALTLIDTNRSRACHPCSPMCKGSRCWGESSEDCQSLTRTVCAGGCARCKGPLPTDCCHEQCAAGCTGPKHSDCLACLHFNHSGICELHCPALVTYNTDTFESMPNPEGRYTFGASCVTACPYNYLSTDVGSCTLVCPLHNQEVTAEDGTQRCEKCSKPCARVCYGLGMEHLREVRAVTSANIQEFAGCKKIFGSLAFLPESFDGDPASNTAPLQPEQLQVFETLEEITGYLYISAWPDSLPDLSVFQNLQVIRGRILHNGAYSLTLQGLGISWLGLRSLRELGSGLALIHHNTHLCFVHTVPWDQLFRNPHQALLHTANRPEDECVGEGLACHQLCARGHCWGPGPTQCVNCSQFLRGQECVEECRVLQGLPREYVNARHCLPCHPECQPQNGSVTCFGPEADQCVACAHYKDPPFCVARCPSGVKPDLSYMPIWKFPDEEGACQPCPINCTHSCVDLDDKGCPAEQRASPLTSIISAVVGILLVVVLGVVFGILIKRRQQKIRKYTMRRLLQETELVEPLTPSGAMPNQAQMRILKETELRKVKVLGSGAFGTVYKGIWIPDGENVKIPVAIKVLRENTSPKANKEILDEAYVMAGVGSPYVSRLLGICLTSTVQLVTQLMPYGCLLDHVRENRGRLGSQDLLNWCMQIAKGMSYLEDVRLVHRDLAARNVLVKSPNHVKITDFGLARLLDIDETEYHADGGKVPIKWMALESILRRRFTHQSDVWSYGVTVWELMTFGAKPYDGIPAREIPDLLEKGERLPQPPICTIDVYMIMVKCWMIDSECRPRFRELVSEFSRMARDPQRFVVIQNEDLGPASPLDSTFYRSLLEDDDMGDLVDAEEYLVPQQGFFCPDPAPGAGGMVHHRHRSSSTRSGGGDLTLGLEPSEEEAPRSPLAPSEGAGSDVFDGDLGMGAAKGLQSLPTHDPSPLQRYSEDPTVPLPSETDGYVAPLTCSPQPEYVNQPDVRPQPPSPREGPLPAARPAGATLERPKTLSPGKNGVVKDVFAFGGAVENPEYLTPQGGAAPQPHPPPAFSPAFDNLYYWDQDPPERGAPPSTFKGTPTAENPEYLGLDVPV

In the case of `O=C(Cc1cccs1)Nc1ccccc1C(=O)O`, the viability in test [1] was 109%; in test [3], 109% (inactive); in test [4], 87.5% (inactive); in test [5], 103% (inactive); in test [6] (setting [9]), 97.2%; in test [6] (setting [10]), 103%. The Her2 level in test [2] was 96.5% (inactive). Moreover, in test [6] (H69AR cells + 2 uM doxorubicin), the differential viability (reversal) is 5.91% (inactive). Further, the inhibition in test [7] is -4.67% (inactive); in test [8] it was 5.16% (inactive).
As to `CS(=O)(=O)N1CCCC(C(=O)NCCCN2CCc3ccccc3C2)C1` (stereo not given), the viability in test [1] was 93%; in test [3] it was 93% (inactive); in test [4], 102% (inactive); in test [5], 95.1% (inactive); in test [6] (setting [9]), 87.8%; in test [6] (setting [10]), 95.1%. Moreover, the Her2 level in test [2] is 102% (inactive). Moreover, the differential viability (reversal) in test [6] (H69AR cells + 2 uM doxorubicin) is 7.38% (inactive). Besides, the results for the inhibition in test [7] and in test [8] were -0.91% (inactive) and -8.89% (inactive), respectively.
For the molecule `Cc1ccc(CNC(=O)CSc2n[nH]c(N)n2)cc1`, the viability in test [1] was 100%; in test [3], 100% (inactive); in test [4], 82.3% (inactive); in test [5], 96.6% (inactive); in test [6] (setting [9]) it was 98.5%; in test [6] (setting [10]) it was 96.6%. The Her2 level in test [2] is 99.5% (inactive). The differential viability (reversal) in test [6] (H69AR cells + 2 uM doxorubicin) was -1.86% (inactive). Moreover, the inhibition is 0.79% (inactive) in test [7] and 5.9% (inactive) in test [8].
In the case of `CCC(C(=O)O)n1c(C(F)(F)F)nc2ccccc21` (stereo not given), the viability is 105% in test [1]; 105% (inactive) in test [3]; 105% (inactive) in test [4]; 103% (inactive) in test [5]; 99.3% in test [6] (setting [9]); 103% in test [6] (setting [10]). Besides, in test [2], the Her2 level was 116% (inactive). The differential viability (reversal) in test [6] (H69AR cells + 2 uM doxorubicin) is 3.27% (inactive). Besides, the results for the inhibition in test [7] and in test [8] were -5.62% (inactive) and 0% (inactive), respectively.
In the case of `CC(C)Cn1c(-c2ccc(F)cc2)n[nH]c1=S`, the viability in test [1] was 114%; in test [3], 114% (inactive); in test [4], 80% (inactive); in test [5], 88.8% (inactive); in test [6] (setting [9]), 80.7%; in test [6] (setting [10]) it was 88.8%. In test [2], the Her2 level is 98.5% (inactive). The differential viability (reversal) in test [6] (H69AR cells + 2 uM doxorubicin) was 8.11% (inactive). Further, the results for the inhibition in test [7] and in test [8] were -5% (inactive) and -1.33% (inactive), respectively.
As to `CCOC(=O)CSc1cn2c(n1)CCC2`, the viability in test [1] is 99.5%; in test [3], 99.5% (inactive); in test [4], 92% (inactive); in test [5], 92.4% (inactive); in test [6] (setting [9]), 94.7%; in test [6] (setting [10]) it was 92.4%. Besides, the Her2 level in test [2] was 103% (inactive). Also, the differential viability (reversal) in test [6] (H69AR cells + 2 uM doxorubicin) is -2.28% (inactive). Further, the inhibition was -0.79% (inactive) in test [7] and -8.87% (inactive) in test [8].
`O=C(NCc1ccco1)C1CC(=O)N(c2ccc(F)cc2)C1` (stereo not given): the viability is 96.5% in test [1]; 96.5% (inactive) in test [3]; 108% (inactive) in test [4]; 108% (inactive) in test [5]; 91.5% in test [6] (setting [9]); 108% in test [6] (setting [10]). Also, the Her2 level in test [2] was 97% (inactive). Also, the differential viability (reversal) in test [6] (H69AR cells + 2 uM doxorubicin) is 16% (inactive). For the same molecule, the inhibition in test [7] is -0.93% (inactive); in test [8], -1.61% (inactive).
Regarding `CCCN(S(=O)(=O)c1ccc(OCC)cc1)S(=O)(=O)c1cccs1`, the viability in test [1] is 89%; in test [3], 89% (inactive); in test [4] it was 88.1% (inactive); in test [5], 89.8% (inactive); in test [6] (setting [9]), 84%; in test [6] (setting [10]), 89.8%. Besides, in test [2], the Her2 level is 100% (inactive). For the same molecule, in test [6] (H69AR cells + 2 uM doxorubicin), the differential viability (reversal) is 5.81% (inactive). Besides, the inhibition in test [7] is 0.8% (inactive); in test [8] it was -10.8% (inactive).
Turning to `CC1=C(C(=O)NCc2ccccc2)C(c2ccccc2OCC(N)=O)NC(=O)N1` (stereo not given), the viability in test [1] was 93.5%; in test [3] it was 93.5% (inactive); in test [4] it was 89.1% (inactive); in test [5], 109% (inactive); in test [6] (setting [9]), 92.9%; in test [6] (setting [10]) it was 109%. The Her2 level in test [2] was 77% (inactive). Also, in test [6] (H69AR cells + 2 uM doxorubicin), the differential viability (reversal) was 15.9% (inactive). For the same molecule, the figures for the inhibition in test [7] and in test [8] were -4.13% (inactive) and 1.43% (inactive), respectively.
On to `CC(NCc1ccco1)C(=O)N1CCc2ccccc2C1` (stereo not given), for which the viability was 108% in test [1]; 108% (inactive) in test [3]; 109% (inactive) in test [4]; 92.9% (inactive) in test [5]; 87.4% in test [6] (setting [9]); 92.9% in test [6] (setting [10]). In addition, in test [2], the Her2 level was 108% (inactive). For the same molecule, the differential viability (reversal) in test [6] (H69AR cells + 2 uM doxorubicin) is 5.48% (inactive). Moreover, the inhibition in test [7] is 1.92% (inactive); in test [8], -2.06% (inactive).
Take `O=C(c1ccco1)N1CCN(S(=O)(=O)c2ccc3c(c2)CCN3C(=O)C2CCC2)CC1`: the viability was 81.5% in test [1]; 81.5% (inactive) in test [3]; 101% (inactive) in test [4]; 95.6% (inactive) in test [5]; 83.9% in test [6] (setting [9]); 95.6% in test [6] (setting [10]). Besides, the Her2 level in test [2] was 130% (inactive). Moreover, the differential viability (reversal) in test [6] (H69AR cells + 2 uM doxorubicin) was 11.7% (inactive). The inhibition in test [7] was -1.71% (inactive); in test [8] it was -6.5% (inactive).
In the case of `CCc1cccc(NC(=O)C2CCCN(S(=O)(=O)c3c(C)[nH]c(=O)[nH]c3=O)C2)c1` (stereo not given), the viability in test [1] was 89.5%; in test [3] it was 89.5% (inactive); in test [4], 97% (inactive); in test [5], 95% (inactive); in test [6] (setting [9]) it was 88.2%; in test [6] (setting [10]) it was 95%. In test [2], the Her2 level is 82% (inactive). The differential viability (reversal) in test [6] (H69AR cells + 2 uM doxorubicin) was 6.79% (inactive). Further, the inhibition was -2.89% (inactive) in test [7] and -3.83% (inactive) in test [8].
Regarding `CC(=O)c1c(NCCc2ccccc2)cc(C)oc1=O`, the viability in test [1] was 99.5%; in test [3], 99.5% (inactive); in test [4], 119% (inactive); in test [5], 101% (inactive); in test [6] (setting [9]), 91.5%; in test [6] (setting [10]) it was 101%. Also, in test [2], the Her2 level was 86% (inactive). The differential viability (reversal) in test [6] (H69AR cells + 2 uM doxorubicin) is 9.25% (inactive). Moreover, the values for the inhibition in test [7] and in test [8] were -2.57% (inactive) and -4.83% (inactive), respectively.
As for `COc1ccc(S(=O)(=O)CCC(=O)O)cc1`, the viability in test [1] was 96.5%; in test [3] it was 96.5% (inactive); in test [4], 93.7% (inactive); in test [5], 106% (inactive); in test [6] (setting [9]), 95.7%; in test [6] (setting [10]), 106%. Besides, in test [2], the Her2 level was 83.5% (inactive). Moreover, the differential viability (reversal) in test [6] (H69AR cells + 2 uM doxorubicin) was 10.3% (inactive). Further, the inhibition in test [7] was -4.05% (inactive); in test [8], 2.54% (inactive).
Regarding `CCOP(=O)(c1ccc(N(C)C)cc1)C(O)c1ccccc1OC` (stereo not given), the viability is 86% in test [1]; 86% (inactive) in test [3]; 115% (inactive) in test [4]; 98.7% (inactive) in test [5]; 95.1% in test [6] (setting [9]); 98.7% in test [6] (setting [10]). The Her2 level in test [2] is 98.5% (inactive). Moreover, the differential viability (reversal) in test [6] (H69AR cells + 2 uM doxorubicin) was 3.56% (inactive). Moreover, the inhibition in test [7] is -1.07% (inactive); in test [8], -3.65% (inactive).
For `O=C(Nc1ccccc1)c1cccnc1N1CCOCC1`, the viability in test [1] is 94%; in test [3], 94% (inactive); in test [4], 105% (inactive); in test [5], 102% (inactive); in test [6] (setting [9]), 84.1%; in test [6] (setting [10]), 102%. Moreover, in test [2], the Her2 level was 80% (inactive). Moreover, the differential viability (reversal) in test [6] (H69AR cells + 2 uM doxorubicin) is 18.2% (inactive). For the same molecule, the inhibition was -0.92% (inactive) in test [7] and -2.73% (inactive) in test [8].
